Assay results published in ChEMBL document CHEMBL1143315, “Investigation of ketone warheads as alternatives to the nitrile for preparation of potent and selective cathepsin K inhibitors” (Bioorg Med Chem Lett, 2009).

Legend:
Homo sapiens [1] = organism: Homo sapiens; assay: Selectivity ratio of IC50 for human cathepsin B to IC50 for humanized rabbit cathepsin K
[2] = Clearance in rat at 2 to 5 mg/kg, iv; assay type: ADME, organism-based; design: dose 2-5 mg/kg, route intravenous; conditions: in vivo
Summary of the method: (§1)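 Rats were given a single IV dose of 2–5 mg/kg in 60% PEG 200. Half-life (t1/2) and clearance (Cl, mL/min/kg) were taken from the plasma profile. Where two distinct phases were seen, separate t1/2a and terminal t1/2b values were calculated.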

Cathepsin K = Cathepsin K (Homo sapiens, UniProt P43235); assay: Inhibition of humanized rabbit cathepsin K
Homo sapiens [3] = organism: Homo sapiens; assay: Selectivity ratio of IC50 for human cathepsin L to IC50 for humanized rabbit cathepsin K
[4] = Half life in rat at 2 to 5 mg/kg, iv; assay type: ADME, organism-based; design: dose 2-5 mg/kg, route intravenous; conditions: in vivo; summary of the method: as §1
Homo sapiens [5] = organism: Homo sapiens; assay: Selectivity ratio of IC50 for human cathepsin S to IC50 for humanized rabbit cathepsin K
[6] = Terminal half life in rat at 2 to 5 mg/kg, iv; assay type: ADME, organism-based; design: dose 2-5 mg/kg, route intravenous; conditions: in vivo, read-out: beta t1/2 (converted); summary of the method: as §1
[7] = Primary phase half life in rat at 2 to 5 mg/kg, iv; assay type: ADME, organism-based; design: dose 2-5 mg/kg, route intravenous; conditions: in vivo, read-out: alphat1/2 (converted); summary of the method: as §1
Rattus norvegicus = organism: Rattus norvegicus; assay: Metabolic stability in rat hepatocytes assessed as compound remaining after 2 hrs

Row | SMILES | Ratio IC50 (Homo sapiens [1]) | clearance [2] | IC50 (Cathepsin K) | Ratio IC50 (Homo sapiens [3]) | half-life [4] | Ratio IC50 (Homo sapiens [5]) | half-life [6] | half-life [7] | remaining at 2 h (Rattus norvegicus)
1 | CC(C)(F)C[C@H](N[C@@H](c1ccc(-c2ccc(S(C)(=O)=O)cc2)cc1)C(F)(F)F)C(=O)NC1CCN(S(=O)(=O)c2ccccn2)CC1=O (stereo not given in full) | 232 | 24 mL/min/kg | 5.7 nM | 621 | 0.6 h | 22 | – | – | –
2 | CC(C)(F)C[C@H](N[C@@H](c1ccc(-c2ccc(S(C)(=O)=O)cc2)cc1)C(F)(F)F)C(=O)NC1CCN(c2ccccc2S(C)(=O)=O)CC1=O (stereo not given in full) | 1 | – | 6.9 nM | 91 | – | 3.9 | – | – | –
3 | CCOC(=O)N1CCCC(NC(=O)[C@H](CC(C)(C)F)N[C@@H](c2ccc(-c3ccc(S(C)(=O)=O)cc3)cc2)C(F)(F)F)C(=O)C1 (stereo not given in full) | > 185 | – | 54 nM | > 185 | – | 46 | – | – | –
4 | COC(=O)NCC(=O)CNC(=O)[C@H](CC(C)(C)F)N[C@@H](c1ccc(-c2ccc(S(C)(=O)=O)cc2)cc1)C(F)(F)F | 148 | 17 mL/min/kg | 45 nM | 152 | 1.1 h | 38 | – | – | –
5 | CCOC(=O)N1CC(=O)C(NC(=O)[C@H](CC(C)(C)F)N[C@@H](c2ccc(-c3ccc(S(C)(=O)=O)cc3)cc2)C(F)(F)F)C1 (stereo not given in full) | – | 53 mL/min/kg | 1.6 nM | – | 2.1 h | – | – | – | –
6 | CC(C)(F)C[C@H](N[C@@H](c1ccc(-c2ccc(S(C)(=O)=O)cc2)cc1)C(F)(F)F)C(=O)NC1CN(C(=O)OC(C)(C)C)CC1=O (stereo not given in full) | 27 | – | 3.9 nM | 403 | – | 29 | – | – | –
7 | CC(C)(F)C[C@H](N[C@@H](c1ccc(-c2ccc(S(C)(=O)=O)cc2)cc1)C(F)(F)F)C(=O)NC1CN(C(=O)NCc2ccccc2)CC1=O (stereo not given in full) | 53 | – | 15 nM | 667 | – | 36 | – | – | –
8 | CC(C)(F)C[C@H](N[C@@H](c1ccc(-c2ccc(S(C)(=O)=O)cc2)cc1)C(F)(F)F)C(=O)NC1CCCN(S(=O)(=O)c2ccccn2)CC1=O (stereo in doubt; 11) [listing 1 of 2 here] | > 1000 | – | – | 681 | – | 35 | – | – | –
9 | CC(C)(F)C[C@H](N[C@@H](c1ccc(-c2ccc(S(C)(=O)=O)cc2)cc1)C(F)(F)F)C(=O)NC1CCCN(S(=O)(=O)c2ccccn2)CC1=O (stereo in doubt; 10) [listing 1 of 2 here] | – | – | 10 nM | – | – | – | – | – | –
10 | CC(C)(F)C[C@H](N[C@@H](c1ccc(-c2ccc(S(C)(=O)=O)cc2)cc1)C(F)(F)F)C(=O)NC1CCCN(S(=O)(=O)c2cccc[n+]2[O-])CC1=O (stereo not given in full) | > 1000 | – | 2.6 nM | 984 | – | 33 | – | – | –
11 | CC(C)(F)C[C@H](N[C@@H](c1ccc(-c2ccc(S(C)(=O)=O)cc2)cc1)C(F)(F)F)C(=O)NC1CCCN(S(=O)(=O)c2ccccn2)CC1=O (stereo in doubt; 9) [listing 1 of 2 here] | > 1000 | – | – | 939 | – | 45 | – | – | –
12 | CC(C)(F)C[C@H](N[C@@H](c1ccc(-c2ccc(S(C)(=O)=O)cc2)cc1)C(F)(F)F)C(=O)NC1CCCN(S(=O)(=O)c2ccccn2)CC1=O (stereo in doubt; 11) [listing 2 of 2 here] | – | – | 1.8 nM | – | – | – | – | – | –
13 | CC(C)(F)C[C@H](N[C@@H](c1ccc(-c2ccc(S(C)(=O)=O)cc2)cc1)C(F)(F)F)C(=O)NC1CN(S(=O)(=O)c2ccccn2)CC1=O (stereo not given in full) | – | 43 mL/min/kg | 85 nM | – | 1.3 h | – | – | – | –
14 | COC(=O)N1CC(=O)C(NC(=O)[C@H](CC(C)(C)F)N[C@@H](c2ccc(-c3ccc(S(C)(=O)=O)cc3)cc2)C(F)(F)F)C1 (stereo not given in full) | – | 40 mL/min/kg | 4.3 nM | – | 2.8 h | – | – | – | –
15 | CC(C)(F)C[C@H](N[C@@H](c1ccc(-c2ccc(S(C)(=O)=O)cc2)cc1)C(F)(F)F)C(=O)NC1CN(C(=O)c2ccccc2)CC1=O (stereo not given in full) | 188 | – | 2.9 nM | 197 | – | 14 | – | – | –
16 | CC(C)(F)C[C@H](N[C@@H](c1ccc(-c2ccc(S(C)(=O)=O)cc2)cc1)C(F)(F)F)C(=O)NC1CCCN(S(C)(=O)=O)CC1=O (stereo not given in full) | > 1000 | – | 16 nM | 617 | – | 114 | – | – | –
17 | CC(C)(F)C[C@H](N[C@@H](c1ccc(-c2ccc(S(C)(=O)=O)cc2)cc1)C(F)(F)F)C(=O)NC1CNCC1=O (stereo not given in full) | 485 | – | 9.8 nM | 16 | – | 159 | – | – | –
18 | CC(C)(F)C[C@H](N[C@@H](c1ccc(-c2ccc(S(C)(=O)=O)cc2)cc1)C(F)(F)F)C(=O)NC1CN(C(=O)NS(=O)(=O)c2ccccc2)CC1=O (stereo not given in full) | 9 | – | 68 nM | > 147 | – | > 6 | – | – | –
19 | CC(C)(F)C[C@H](N[C@@H](c1ccc(-c2ccc(S(C)(=O)=O)cc2)cc1)C(F)(F)F)C(=O)NC1CCCN(S(=O)(=O)c2ccccn2)CC1=O (stereo in doubt; 9) [listing 2 of 2 here] | – | 46 mL/min/kg | 2 nM | – | – | – | 11 h | 0.6 h | 56%
20 | CCOC(=O)N1CCC(NC(=O)[C@H](CC(C)(C)F)N[C@@H](c2ccc(-c3ccc(S(C)(=O)=O)cc3)cc2)C(F)(F)F)C(=O)C1 (stereo not given in full) | 364 | – | 9 nM | > 1000 | – | 10 | – | – | –
21 | CC(C)(F)C[C@H](N[C@@H](c1ccc(-c2ccc(S(C)(=O)=O)cc2)cc1)C(F)(F)F)C(=O)NC1CN(S(C)(=O)=O)CC1=O (stereo not given in full) | 370 | – | 27 nM | 158 | – | 313 | – | – | –
22 | CC(C)(F)C[C@H](N[C@@H](c1ccc(-c2ccc(S(C)(=O)=O)cc2)cc1)C(F)(F)F)C(=O)NC1CN(C(N)=O)CC1=O (stereo not given in full) | 355 | – | 7.3 nM | 40 | – | 104 | – | – | –
23 | CC(C)(F)C[C@H](N[C@@H](c1ccc(-c2ccc(S(C)(=O)=O)cc2)cc1)C(F)(F)F)C(=O)NC1CCCN(S(=O)(=O)c2ccccn2)CC1=O (stereo in doubt; 10) [listing 2 of 2 here] | > 1000 | – | – | > 1000 | – | 54 | – | – | –
24 | CC(C)(F)C[C@H](N[C@@H](c1ccc(-c2ccc(S(C)(=O)=O)cc2)cc1)C(F)(F)F)C(=O)NC1CCN(c2ccccc2)CC1=O (stereo not given in full) | 2 | – | 8.3 nM | 101 | – | 8 | – | – | –
25 | CC(C)(F)C[C@H](N[C@@H](c1ccc(-c2ccc(S(C)(=O)=O)cc2)cc1)C(F)(F)F)C(=O)NC1CCCNCC1=O (stereo not given in full) | 303 | – | 33 nM | 236 | – | 179 | – | – | –
26 | CC(C)(F)C[C@H](N[C@@H](c1ccc(-c2ccc(S(C)(=O)=O)cc2)cc1)C(F)(F)F)C(=O)NC1(C#N)CC1 [ODANACATIB] | – | 2 mL/min/kg | 0.2 nM | – | 6 h | – | – | – | –
27 | CC(C)(F)C[C@H](N[C@@H](c1ccc(-c2ccc(S(C)(=O)=O)cc2)cc1)C(F)(F)F)C(=O)NC1CCCN(S(=O)(=O)Cc2ccccc2)CC1=O (stereo not given in full) | 50 | – | 159 nM | > 63 | – | 8 | – | – | –
28 | CC(C)(F)C[C@H](N[C@@H](c1ccc(-c2ccc(S(C)(=O)=O)cc2)cc1)C(F)(F)F)C(=O)NC1CN(C(=O)Nc2ccccc2)CC1=O (stereo not given in full) | 355 | – | 7.3 nM | 40 | – | 104 | – | – | –
29 | CC(=O)N1CC(=O)C(NC(=O)[C@H](CC(C)(C)F)N[C@@H](c2ccc(-c3ccc(S(C)(=O)=O)cc3)cc2)C(F)(F)F)C1 (stereo not given in full) | > 1000 | 67 mL/min/kg | 4.2 nM | > 1000 | 1.2 h | 604 | – | – | –
